Laboratory results taken from ChEMBL document CHEMBL1212777, “Novel VIM metallo-beta-lactamase variant from clinical isolates of Enterobacteriaceae from Algeria” (2010).

Experiments:
[1] = test system: Escherichia coli BL21(DE3); assay: Hydrolytic activity of Escherichia coli BL21 DE3 beta-lactamase VIM-19 by microacidimetric method
Outline: (§1)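 Enzyme overexpressed from modified pET9a in E. coli BL21(DE3), released by sonication, and purified on Q Sepharose (20 mM Tris-HCl pH 7.4, 0–500 mM NaCl gradient) then Superose 12. Protein measured by Bio-Rad assay against a BSA standard.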

[2] = test system: Escherichia coli BL21(DE3); assay: Ratio of Kcat to Km for Escherichia coli BL21 DE3 beta-lactamase VIM-19 by microacidimetric method; outline: as §1
[3] = test system: CO[C@@]1(NC(=O)Cc2cccs2)C(=O)N2C(C(=O)O)=C(COC(N)=O)CS[C@@H]21; assay: (§2) Hydrolytic activity of beta-lactamase VIM-1 in Escherichia coli DH5alpha expressing pBCLL/39H by microacidimetric method
[4] = test system: CC(=O)OCC1=C(C(=O)O)N2C(=O)[C@@H](NC(=O)Cc3cccs3)[C@H]2SC1; assay: as §2
[5] = test system: CO/N=C(\C(=O)N[C@@H]1C(=O)N2C(C(=O)O)=C(COC(C)=O)CS[C@H]12)c1csc(N)n1; assay: as §2
[6] = test system: CC1(C)S[C@@H]2[C@H](NC(=O)Cc3ccccc3)C(=O)N2[C@H]1C(=O)O; assay: as §2
[7] = test system: CO/N=C(\C(=O)N[C@@H]1C(=O)N2C(C(=O)O)=C(COC(N)=O)CS[C@H]12)c1ccco1; assay: as §2
[8] = test system: CCN1CCN(C(=O)N[C@@H](C(=O)N[C@@H]2C(=O)N3[C@@H]2SC(C)(C)[C@@H]3C(=O)O)c2ccccc2)C(=O)C1=O; assay: as §2
[9] = test system: CO[C@@]1(NC(=O)Cc2cccs2)C(=O)N2C(C(=O)O)=C(COC(N)=O)CS[C@@H]21; assay: (§3) Ratio of Kcat to Km for beta-lactamase VIM-1 in Escherichia coli DH5alpha expressing pBCLL/39H by microacidimetric method
[10] = test system: CC(=O)OCC1=C(C(=O)O)N2C(=O)[C@@H](NC(=O)Cc3cccs3)[C@H]2SC1; assay: as §3
[11] = test system: CO/N=C(\C(=O)N[C@@H]1C(=O)N2C(C(=O)O)=C(COC(C)=O)CS[C@H]12)c1csc(N)n1; assay: as §3
[12] = test system: CC(C)(O/N=C(\C(=O)N[C@@H]1C(=O)N2C(C(=O)[O-])=C(C[n+]3ccccc3)CS[C@H]12)c1csc(N)n1)C(=O)O; assay: as §3
[13] = test system: CC1(C)S[C@@H]2[C@H](NC(=O)Cc3ccccc3)C(=O)N2[C@H]1C(=O)O; assay: as §3
[14] = test system: C[C@@H](O)[C@H]1C(=O)N2C(C(=O)O)=C(S[C@@H]3CN[C@H](C(=O)N(C)C)C3)[C@H](C)[C@H]12; assay: as §3
[15] = test system: CO/N=C(\C(=O)N[C@@H]1C(=O)N2C(C(=O)O)=C(COC(N)=O)CS[C@H]12)c1ccco1; assay: as §3
[16] = test system: CCN1CCN(C(=O)N[C@@H](C(=O)N[C@@H]2C(=O)N3[C@@H]2SC(C)(C)[C@@H]3C(=O)O)c2ccccc2)C(=O)C1=O; assay: as §3
[17] = test system: CC1(C)S[C@@H]2[C@H](NC(=O)[C@H](N)c3ccc(O)cc3)C(=O)N2[C@H]1C(=O)O; assay: (§4) Hydrolytic activity of Escherichia coli DH10B beta-lactamase VIM-2 by microacidimetric method; conditions: Escherichia coli str. K-12 substr. DH10B
[18] = test system: CC1(C)S[C@@H]2[C@H](NC(=O)[C@H](C(=O)O)c3ccsc3)C(=O)N2[C@H]1C(=O)O; assay: as §4; conditions: Escherichia coli str. K-12 substr. DH10B
[19] = test system: CO/N=C(\C(=O)N[C@@H]1C(=O)N2C(C(=O)[O-])=C(C[N+]3(C)CCCC3)CS[C@H]12)c1csc(N)n1; assay: as §4; conditions: Escherichia coli str. K-12 substr. DH10B
[20] = test system: C[C@H]1[C@H](NC(=O)/C(=N\OC(C)(C)C(=O)O)c2csc(N)n2)C(=O)N1S(=O)(=O)O; assay: as §4; conditions: Escherichia coli str. K-12 substr. DH10B
[21] = test system: C[C@@H](O)[C@H]1C(=O)N2C(C(=O)O)=C(S[C@@H]3CN[C@H](C(=O)Nc4cccc(C(=O)O)c4)C3)[C@H](C)[C@H]12; assay: as §4; conditions: Escherichia coli str. K-12 substr. DH10B
[22] = test system: CO[C@@]1(NC(=O)Cc2cccs2)C(=O)N2C(C(=O)O)=C(COC(N)=O)CS[C@@H]21; assay: as §4; conditions: Escherichia coli str. K-12 substr. DH10B
[23] = test system: CC(=O)OCC1=C(C(=O)O)N2C(=O)[C@@H](NC(=O)Cc3cccs3)[C@H]2SC1; assay: as §4; conditions: Escherichia coli str. K-12 substr. DH10B
[24] = test system: CO/N=C(\C(=O)N[C@@H]1C(=O)N2C(C(=O)O)=C(COC(C)=O)CS[C@H]12)c1csc(N)n1; assay: as §4; conditions: Escherichia coli str. K-12 substr. DH10B
[25] = test system: CC(C)(O/N=C(\C(=O)N[C@@H]1C(=O)N2C(C(=O)[O-])=C(C[n+]3ccccc3)CS[C@H]12)c1csc(N)n1)C(=O)O; assay: as §4; conditions: Escherichia coli str. K-12 substr. DH10B
[26] = test system: CC1(C)S[C@@H]2[C@H](NC(=O)Cc3ccccc3)C(=O)N2[C@H]1C(=O)O; assay: as §4; conditions: Escherichia coli str. K-12 substr. DH10B
[27] = test system: C[C@@H](O)[C@H]1C(=O)N2C(C(=O)O)=C(SCCNC=N)C[C@H]12; assay: as §4; conditions: Escherichia coli str. K-12 substr. DH10B
[28] = test system: C[C@@H](O)[C@H]1C(=O)N2C(C(=O)O)=C(S[C@@H]3CN[C@H](C(=O)N(C)C)C3)[C@H](C)[C@H]12; assay: as §4; conditions: Escherichia coli str. K-12 substr. DH10B
[29] = test system: CO/N=C(\C(=O)N[C@@H]1C(=O)N2C(C(=O)O)=C(COC(N)=O)CS[C@H]12)c1ccco1; assay: as §4; conditions: Escherichia coli str. K-12 substr. DH10B
[30] = test system: CCN1CCN(C(=O)N[C@@H](C(=O)N[C@@H]2C(=O)N3[C@@H]2SC(C)(C)[C@@H]3C(=O)O)c2ccccc2)C(=O)C1=O; assay: as §4; conditions: Escherichia coli str. K-12 substr. DH10B
[31] = test system: CC1(C)S[C@@H]2[C@H](NC(=O)[C@H](N)c3ccc(O)cc3)C(=O)N2[C@H]1C(=O)O; assay: (§5) Ratio of Kcat to Km for Escherichia coli DH10B beta-lactamase VIM-2 by microacidimetric method; conditions: Escherichia coli str. K-12 substr. DH10B
[32] = test system: CC1(C)S[C@@H]2[C@H](NC(=O)[C@H](C(=O)O)c3ccsc3)C(=O)N2[C@H]1C(=O)O; assay: as §5; conditions: Escherichia coli str. K-12 substr. DH10B
[33] = test system: CO/N=C(\C(=O)N[C@@H]1C(=O)N2C(C(=O)[O-])=C(C[N+]3(C)CCCC3)CS[C@H]12)c1csc(N)n1; assay: as §5; conditions: Escherichia coli str. K-12 substr. DH10B
[34] = test system: C[C@@H](O)[C@H]1C(=O)N2C(C(=O)O)=C(S[C@@H]3CN[C@H](C(=O)Nc4cccc(C(=O)O)c4)C3)[C@H](C)[C@H]12; assay: as §5; conditions: Escherichia coli str. K-12 substr. DH10B
[35] = test system: CO[C@@]1(NC(=O)Cc2cccs2)C(=O)N2C(C(=O)O)=C(COC(N)=O)CS[C@@H]21; assay: as §5; conditions: Escherichia coli str. K-12 substr. DH10B
[36] = test system: CC(=O)OCC1=C(C(=O)O)N2C(=O)[C@@H](NC(=O)Cc3cccs3)[C@H]2SC1; assay: as §5; conditions: Escherichia coli str. K-12 substr. DH10B
[37] = test system: CO/N=C(\C(=O)N[C@@H]1C(=O)N2C(C(=O)O)=C(COC(C)=O)CS[C@H]12)c1csc(N)n1; assay: as §5; conditions: Escherichia coli str. K-12 substr. DH10B
[38] = test system: CC(C)(O/N=C(\C(=O)N[C@@H]1C(=O)N2C(C(=O)[O-])=C(C[n+]3ccccc3)CS[C@H]12)c1csc(N)n1)C(=O)O; assay: as §5; conditions: Escherichia coli str. K-12 substr. DH10B
[39] = test system: CC1(C)S[C@@H]2[C@H](NC(=O)Cc3ccccc3)C(=O)N2[C@H]1C(=O)O; assay: as §5; conditions: Escherichia coli str. K-12 substr. DH10B
[40] = test system: C[C@@H](O)[C@H]1C(=O)N2C(C(=O)O)=C(SCCNC=N)C[C@H]12; assay: as §5; conditions: Escherichia coli str. K-12 substr. DH10B
[41] = test system: C[C@@H](O)[C@H]1C(=O)N2C(C(=O)O)=C(S[C@@H]3CN[C@H](C(=O)N(C)C)C3)[C@H](C)[C@H]12; assay: as §5; conditions: Escherichia coli str. K-12 substr. DH10B
[42] = test system: CO/N=C(\C(=O)N[C@@H]1C(=O)N2C(C(=O)O)=C(COC(N)=O)CS[C@H]12)c1ccco1; assay: as §5; conditions: Escherichia coli str. K-12 substr. DH10B
[43] = test system: CCN1CCN(C(=O)N[C@@H](C(=O)N[C@@H]2C(=O)N3[C@@H]2SC(C)(C)[C@@H]3C(=O)O)c2ccccc2)C(=O)C1=O; assay: as §5; conditions: Escherichia coli str. K-12 substr. DH10B

CC(=O)OCC1=C(C(=O)O)N2C(=O)[C@@H](NC(=O)Cc3cccs3)[C@H]2SC1
kcat [1]: 21.2 s⁻¹
kcat/Km [2]: 1.4e+06 M⁻¹ s⁻¹

CC(C)(O/N=C(\C(=O)N[C@@H]1C(=O)N2C(C(=O)[O-])=C(C[n+]3ccccc3)CS[C@H]12)c1csc(N)n1)C(=O)O
kcat [1]: 6.3 s⁻¹
kcat/Km [2]: 70000 M⁻¹ s⁻¹

CC1(C)S[C@@H]2[C@H](NC(=O)Cc3ccccc3)C(=O)N2[C@H]1C(=O)O
kcat [1]: 206 s⁻¹
kcat/Km [2]: 3.6e+06 M⁻¹ s⁻¹

CC1(C)S[C@@H]2[C@H](NC(=O)[C@H](C(=O)O)c3ccsc3)C(=O)N2[C@H]1C(=O)O
kcat [1]: 45.8 s⁻¹
kcat/Km [2]: 700000 M⁻¹ s⁻¹

CC1(C)S[C@@H]2[C@H](NC(=O)[C@H](N)c3ccc(O)cc3)C(=O)N2[C@H]1C(=O)O
kcat [1]: 112 s⁻¹
kcat/Km [2]: 3.3e+06 M⁻¹ s⁻¹

CCN1CCN(C(=O)N[C@@H](C(=O)N[C@@H]2C(=O)N3[C@@H]2SC(C)(C)[C@@H]3C(=O)O)c2ccccc2)C(=O)C1=O
kcat [1]: 160 s⁻¹
kcat/Km [2]: 4.3e+06 M⁻¹ s⁻¹

CO/N=C(\C(=O)N[C@@H]1C(=O)N2C(C(=O)O)=C(COC(C)=O)CS[C@H]12)c1csc(N)n1
kcat [1]: 34.3 s⁻¹
kcat/Km [2]: 950000 M⁻¹ s⁻¹

CO/N=C(\C(=O)N[C@@H]1C(=O)N2C(C(=O)O)=C(COC(N)=O)CS[C@H]12)c1ccco1
kcat [1]: 5.3 s⁻¹
kcat/Km [2]: 400000 M⁻¹ s⁻¹

CO/N=C(\C(=O)N[C@@H]1C(=O)N2C(C(=O)[O-])=C(C[N+]3(C)CCCC3)CS[C@H]12)c1csc(N)n1
kcat [1]: 12.5 s⁻¹
kcat/Km [2]: 230000 M⁻¹ s⁻¹

CO[C@@]1(NC(=O)Cc2cccs2)C(=O)N2C(C(=O)O)=C(COC(N)=O)CS[C@@H]21
kcat [1]: 4 s⁻¹
kcat/Km [2]: 80000 M⁻¹ s⁻¹

C[C@@H](O)[C@H]1C(=O)N2C(C(=O)O)=C(SCCNC=N)C[C@H]12
kcat [1]: 8.2 s⁻¹
kcat/Km [2]: 370000 M⁻¹ s⁻¹

C[C@@H](O)[C@H]1C(=O)N2C(C(=O)O)=C(S[C@@H]3CN[C@H](C(=O)N(C)C)C3)[C@H](C)[C@H]12
kcat [1]: 1.3 s⁻¹
kcat/Km [2]: 140000 M⁻¹ s⁻¹

C[C@@H](O)[C@H]1C(=O)N2C(C(=O)O)=C(S[C@@H]3CN[C@H](C(=O)Nc4cccc(C(=O)O)c4)C3)[C@H](C)[C@H]12
kcat [1]: 0.6 s⁻¹
kcat/Km [2]: 30000 M⁻¹ s⁻¹

C[C@H]1[C@H](NC(=O)/C(=N\OC(C)(C)C(=O)O)c2csc(N)n2)C(=O)N1S(=O)(=O)O
kcat [1]: < 0.1 s⁻¹

BlaVIM-1 (Escherichia coli) (from UniProt Q8GDC1)
kcat [3]: 26 s⁻¹
kcat [4]: 281 s⁻¹
kcat [5]: 169 s⁻¹
kcat [6]: 29 s⁻¹
kcat [7]: 324 s⁻¹
kcat [8]: 1860 s⁻¹
kcat/Km [9]: 200000 M⁻¹ s⁻¹
kcat/Km [10]: 5.3e+06 M⁻¹ s⁻¹
kcat/Km [11]: 680000 M⁻¹ s⁻¹
kcat/Km [12]: 76000 M⁻¹ s⁻¹
kcat/Km [13]: 34000 M⁻¹ s⁻¹
kcat/Km [14]: 270000 M⁻¹ s⁻¹
kcat/Km [15]: 7.7e+06 M⁻¹ s⁻¹
kcat/Km [16]: 530000 M⁻¹ s⁻¹

Metallo-beta-lactamase (Escherichia coli) (from UniProt Q5U7L7)
kcat [17]: 29.7 s⁻¹
kcat [18]: 31.7 s⁻¹
kcat [19]: 4.7 s⁻¹
kcat [20]: < 0.5 s⁻¹
kcat [21]: 0.2 s⁻¹
kcat [22]: 2.8 s⁻¹
kcat [23]: 56.2 s⁻¹
kcat [24]: 27.5 s⁻¹
kcat [25]: 88.7 s⁻¹
kcat [26]: 55.8 s⁻¹
kcat [27]: 9.9 s⁻¹
kcat [28]: 1.4 s⁻¹
kcat [29]: 12.1 s⁻¹
kcat [30]: 32.7 s⁻¹
kcat/Km [31]: 550000 M⁻¹ s⁻¹
kcat/Km [32]: 690000 M⁻¹ s⁻¹
kcat/Km [33]: 30000 M⁻¹ s⁻¹
kcat/Km [34]: 22000 M⁻¹ s⁻¹
kcat/Km [35]: 120000 M⁻¹ s⁻¹
kcat/Km [36]: 1.28e+06 M⁻¹ s⁻¹
kcat/Km [37]: 860000 M⁻¹ s⁻¹
kcat/Km [38]: 900000 M⁻¹ s⁻¹
kcat/Km [39]: 1.14e+06 M⁻¹ s⁻¹
kcat/Km [40]: 990000 M⁻¹ s⁻¹
kcat/Km [41]: 280000 M⁻¹ s⁻¹
kcat/Km [42]: 550000 M⁻¹ s⁻¹
kcat/Km [43]: 450000 M⁻¹ s⁻¹
